Measured values as given in ChEMBL document CHEMBL1795206, “Selective non zinc binding inhibitors of MMP13” (Bioorg Med Chem Lett, 2011).

Assays:
[1] = Chemical stability of the compound assessed as half life at pH 4 to 10; assay type: physicochemical; settings: buffer
[2] = Photolytic stability of the compound in phosphate buffer at pH 7 up to 4 hrs by LC-UV-MS analysis; assay type: physicochemical; settings: pH 7, 4 h
[3] = Intrinsic clearance in human liver microsomes; assay type: ADME, Microsome
[4] = Intrinsic clearance in Sprague-Dawley rat hepatocytes measured per 10^6 cells; assay type: ADME, cell-based, Liver, Hepatocyte
[5] = Clearance in rat at 2 mg/kg, iv; assay type: ADME, organism-based; parameters: dose 2 mg/kg, route intravenous; settings: in vivo
Method in brief: (§1)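 Rats dosed intravenously at 2 mg/kg, n = 2 animals. Clearance is reported in ml/min/kg, half-life in h and steady-state volume of distribution in l/kg.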

[6] = Half life in rat at 2 mg/kg, iv; assay type: ADME, organism-based; parameters: dose 2 mg/kg, route intravenous; settings: in vivo; method in brief: as §1
[7] = Volume of distribution at steady state in rat at 2 mg/kg, iv; assay type: ADME, organism-based; parameters: dose 2 mg/kg, route intravenous; settings: in vivo, read-out: Vdss; method in brief: as §1

Row | Compound | half-life [1] | Stability [2] | further results
1 | Cc1ccc(Oc2ccc(C(=O)NCc3ccncc3)cc2)cc1 | > 41.7 days |  | 
2 | O=C(NCc1ccncc1)c1ccc(Oc2ccccc2)cc1 | > 41.7 days | Stable | 
3 | O=C(NCc1ccncc1)c1ccc(OCc2ccccc2)cc1 | > 41.7 days | Stable | 
4 | O=C(NCc1ccncc1)c1ccc(Oc2ccc(C#C[C@]3(O)CN4CCC3CC4)cc2)cc1 | > 41.7 days | Stable | 
5 | Cc1ccc(Oc2ccc(C(=O)NCc3cccnc3)cc2)cc1 | > 41.7 days |  | 
6 | Cc1ccc(Oc2ccc(C(=O)NCc3ccccc3)cc2)cc1 | > 41.7 days |  | 
7 | COc1cccc(CNC(=O)c2ccc(Oc3ccc(C)cc3)cc2)c1 | > 41.7 days |  | 
8 | Cc1ccc(Oc2ccc(C(=O)N(C)Cc3ccncc3)cc2)cc1 | > 41.7 days |  | 
9 | Cc1ccc(Oc2ccc(C(=O)NCCc3ccncc3)cc2)cc1 | > 41.7 days |  | 
10 | Cc1ccc(Oc2ccc(C(=O)NCC3CCCCC3)cc2)cc1 | > 41.7 days |  | 
11 | Cc1ccc(Oc2ccc(C(=O)NCCO)cc2)cc1 | > 41.7 days |  | 
12 | Cc1ccc(Oc2ccc(C(=O)NCCCN(C)C)cc2)cc1 | > 41.7 days | Stable | 
13 | CNC(=O)c1ccc(Oc2ccc(C)cc2)cc1 | > 41.7 days | Stable | 
14 | COc1ccc(C(=O)NCc2ccncc2)cc1 | > 41.7 days | Stable | 
15 | O=C(NCc1ccncc1)c1ccc(-c2ccccc2)cc1 | > 41.7 days | Stable | 
16 | O=C(NCc1ccncc1)c1ccc(OCCc2ccccc2)cc1 | > 41.7 days | Stable | 
17 | O=C(NCc1ccncc1)c1ccc(Oc2ccc([N+](=O)[O-])cc2)cc1 | > 41.7 days | Stable | 
18 | COc1cc(Oc2ccc(C(=O)NCc3ccncc3)cc2)ccc1[N+](=O)[O-] | > 41.7 days | Stable | 
19 | N#Cc1ccccc1Oc1ccc(C(=O)NCc2ccncc2)cc1 | > 41.7 days | Stable | 
20 | CNC(=O)c1ccc(Oc2ccc(C(=O)NCc3ccncc3)cc2)cc1 | > 41.7 days | Stable | 
21 | O=C(NCc1ccncc1)c1ccc(Oc2ccc(/C=C/C3=CN4CCC3CC4)cc2)cc1 | > 41.7 days | Stable | 
22 | O=C(NCc1ccncc1)c1ccc(Oc2ccc(C#C[C@@]3(O)CN4CCC3CC4)cc2)cc1 | > 41.7 days | Stable | 
23 | O=C(NCc1ccncn1)c1ccc(Oc2ccc(C#C[C@]3(O)CN4CCC3CC4)cc2)cc1 | > 41.7 days | Stable | microsomal CLint [3]: < 2 µL/min/mg; hepatocyte CLint [4]: 3 µL/min/1e6 cells; clearance [5]: 17 mL/min/kg; half-life [6]: 0.1 days; Vd [7]: 2.4 L/kg
24 | O=C(NCc1ccncn1)c1ccc(Oc2ccc(C#C[C@@]3(O)CN4CCC3CC4)cc2)cc1 | > 41.7 days | Stable | 
25 | O=C(NCc1ccncn1)c1ccc(Oc2ccc(CCC3(O)CN4CCC3CC4)cc2)cc1 (stereo not given) | > 41.7 days | Stable | 
26 | O=C(NCc1ccncn1)c1ccc(Oc2ccc(/C=C/C3(O)CN4CCC3CC4)cc2)cc1 (stereo not given) | > 41.7 days | Stable | 
27 | COC1(C#Cc2ccc(Oc3ccc(C(=O)NCc4ccncn4)cc3)cc2)CN2CCC1CC2 (stereo not given) | > 41.7 days | Stable | 
28 | O=C(NCc1ccncn1)c1ccc(Oc2ccc(/C=C/C3=CN4CCC3CC4)cc2)cc1 | > 41.7 days | Stable | 
29 | O=C(NCc1ccncc1)c1ccc(Oc2ccc(C#CC3(O)CN4CCC3CC4)cc2)cc1 (racemic) | > 41.7 days | Stable | 
